In ChEMBL document CHEMBL1121682, “Cerebrovasodilatation through selective inhibition of the enzyme carbonic anhydrase. 3. 5-(Arylthio)-, 5-(arylsulfinyl)-, and 5-(arylsulfonyl)thiophene-2-sulfonamides” (J Med Chem, 1981):
Calls of active or inactive are those of the source. No cut-off for these calls is given here.

Key:
[1] = Anticonvulsant potency ratio expressed as ratio ED50 of UK-12130 to that of compound during separate electroshock experiments; type: functional
Mus musculus [2] = assay: Effective dose of perorally administered, that gives protection against max electroshock in mice; type: functional; details: po
In short: (§1)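 Male mice of 18–28 g, with weights within ±2 g of the assay mean, in groups of ten. Vehicle controls were included. Corneal electrodes delivered 200 ms at 20 mA (mean weight ≤20 g) or 25 mA, the current giving maximal tonic extensor convulsion in untreated mice.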

Mus musculus [3] = assay: Effective dose of perorally administered compound that gives protection against max electroshock in mice; inactive; type: functional, organism-based
In short: as §1, with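 “ten. Compound was ball-milled in 0.1% (v/v) Tween-80 in saline and given by gavage at 2.5, 6.25 and 16 mg/kg, 2 h before shock.” for “ten.”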

[4] = Concentration producing 50% inhibition of carbonic anhydrase taken from mouse erythrocytes
In short: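 Colorimetric assay, modified from Philpot and Philpot, run in an ice bath with about 2 enzyme units. Inhibitor was preincubated with enzyme for 5 min before substrate was added. Activity was expressed as EU = (T0 − T)/T from the uncatalyzed and catalyzed reaction times in seconds. The 50% inhibitory concentration was read graphically.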

[5] = Dissociation constant in water; type: physicochemical
[6] = Dissociation constant in 30% aqueous methanol; type: physicochemical

| Structure (SMILES) | Ratio [1] | ED50 (Mus musculus [2]) | other results |
| --- | --- | --- | --- |
| NS(=O)(=O)c1ccc(S(=O)(=O)c2ccc(Br)cc2)s1 | 1.75 | 4 mg/kg | – |
| CC(=O)Nc1ccc([S+]([O-])c2ccc(S(N)(=O)=O)s2)cc1 (centres undefined) | 1.5 | 4 mg/kg | – |
| Cc1cc(S(N)(=O)=O)sc1S(=O)(=O)c1ccccc1 | 2.7 | 3 mg/kg | – |
| NS(=O)(=O)c1ccc(S(=O)(=O)c2cccc(F)c2)s1 | 3.5 | 2 mg/kg | – |
| NS(=O)(=O)c1cc(Cl)c(S(=O)(=O)c2ccccc2)s1 | 2.3 | 3 mg/kg | – |
| NS(=O)(=O)c1ccc(S(=O)(=O)c2ccc(Cl)cc2)s1 | 2.3 | 3 mg/kg | – |
| Nc1ccc(S(=O)(=O)c2ccc(S(N)(=O)=O)s2)cc1 | 3.5 | 2 mg/kg | – |
| Nc1ccc(Sc2ccc(S(N)(=O)=O)s2)cc1 | 1 | 7 mg/kg | – |
| Cc1ccc(S(=O)(=O)c2ccc(S(N)(=O)=O)s2)cc1 | 0.8 | 8 mg/kg | – |
| CC(=O)c1cccc(S(=O)(=O)c2ccc(S(N)(=O)=O)s2)c1 | 2.3 | 3 mg/kg | – |
| CC(=O)Nc1ccc(Sc2ccc(S(N)(=O)=O)s2)cc1 | 1.1 | 9 mg/kg | – |
| CC(=O)Nc1ccc(Sc2cc(Cl)c(S(N)(=O)=O)s2)cc1 | 1.4 | 5 mg/kg | – |
| CC(=O)Nc1ccc(Sc2sc(S(N)(=O)=O)cc2Cl)cc1 | – | – | ED50 (Mus musculus [3]): inactive |
| NS(=O)(=O)c1cc(Br)c(S(=O)(=O)c2ccccc2)s1 | 2.3 | 3 mg/kg | Concentration [4]: 4.2 nM; pKa [5]: 7.98 |
| CC(C)C(=O)Nc1ccc(Sc2ccc(S(N)(=O)=O)s2)cc1 | – | – | ED50 (Mus musculus [3]): inactive |
| CC(=O)Nc1ccc(S(=O)(=O)c2sc(S(N)(=O)=O)cc2Cl)cc1 | 1.3 | 6 mg/kg | – |
| Cc1ccccc1S(=O)(=O)c1ccc(S(N)(=O)=O)s1 | 1.2 | 6 mg/kg | – |
| COc1ccc([S+]([O-])c2ccc(S(N)(=O)=O)s2)cc1 (centres undefined) | < 1.3 | > 6 mg/kg | – |
| Cc1ccc([S+]([O-])c2ccc(S(N)(=O)=O)s2)cc1 (centres undefined) | < 1.3 | > 6 mg/kg | – |
| NS(=O)(=O)c1sc(S(=O)(=O)c2ccccc2)cc1Cl | 0.2 | 33 mg/kg | – |
| CC(=O)Nc1ccc(S(=O)(=O)c2ccc(S(N)(=O)=O)s2)cc1 | 4 | 2 mg/kg | – |

| Structure (SMILES) | Ratio [1] | ED50 (Mus musculus [2]) | other results |
| --- | --- | --- | --- |
| CSc1ccc(Sc2ccc(S(N)(=O)=O)s2)cc1 | 1.75 | 4 mg/kg | – |
| NS(=O)(=O)c1ccc(S(=O)(=O)c2cccc(C(F)(F)F)c2)s1 | 1.6 | 5 mg/kg | – |
| NS(=O)(=O)c1ccc(Sc2ccc(Cl)cc2)s1 | 2 | 3 mg/kg | Concentration [4]: 3 nM; pKa [6]: 9.19 |
| CC(C)(C)c1ccc(S(=O)(=O)c2ccc(S(N)(=O)=O)s2)cc1 | – | – | ED50 (Mus musculus [3]): inactive |
| CS(=O)(=O)c1ccc([S+]([O-])c2ccc(S(N)(=O)=O)s2)cc1 (centres undefined) | < 0.4 | > 16 mg/kg | – |
| COC1CCN(S(=O)(=O)c2ccc(S(N)(=O)=O)c(Cl)c2)CC1 | – | – | Concentration [4]: 190 nM |
| CN(C)S(=O)(=O)c1ccc(S(=O)(=O)c2ccc(S(N)(=O)=O)s2)cc1 | – | – | ED50 (Mus musculus [3]): inactive |
| NS(=O)(=O)c1ccc(Sc2cccc(C(F)(F)F)c2)s1 | 1.3 | 6 mg/kg | – |
| NS(=O)(=O)c1ccc([S+]([O-])c2ccc(Cl)cc2)s1 (centres undefined) | 3.5 | 2 mg/kg | Concentration [4]: 26 nM; pKa [5]: 8.57 |
| NC(=O)c1ccc(S(=O)(=O)c2ccc(S(N)(=O)=O)s2)cc1 | 2 | 4 mg/kg | – |
| NS(=O)(=O)c1ccc(Sc2cccc(Cl)c2)s1 | < 1.2 | > 6 mg/kg | – |
| CS(=O)(=O)c1ccc(Sc2ccc(S(N)(=O)=O)s2)cc1 | 1.4 | 5 mg/kg | – |
| CC(=O)Nc1ccc(S(=O)(=O)c2cc(Cl)c(S(N)(=O)=O)s2)cc1 | < 1.3 | > 6 mg/kg | – |
| NS(=O)(=O)c1ccc(Sc2ccc(F)cc2)s1 | 1 | 7 mg/kg | – |
| CS(=O)(=O)c1ccc(S(=O)(=O)c2ccc(S(N)(=O)=O)s2)cc1 | 1.75 | 4 mg/kg | – |
| CN(C)S(=O)(=O)c1ccc(Sc2ccc(S(N)(=O)=O)s2)cc1 | < 1.3 | > 6 mg/kg | – |
| NS(=O)(=O)c1cc(Cl)c([S+]([O-])c2ccccc2)s1 (centres undefined) | < 1.3 | > 6 mg/kg | – |
| NS(=O)(=O)c1ccc(S(=O)(=O)c2ccccc2)s1 | 3.5 | 2 mg/kg | – |
| NS(=O)(=O)c1ccc(S(=O)(=O)c2ccc3ccccc3c2)s1 | 0.75 | 8 mg/kg | – |
| NS(=O)(=O)c1ccc(Sc2ccccc2)s1 | 0.3 | 19 mg/kg | – |
| CC(C)(C)c1ccc(Sc2ccc(S(N)(=O)=O)s2)cc1 | – | – | ED50 (Mus musculus [3]): inactive |

| Structure (SMILES) | Ratio [1] | ED50 (Mus musculus [2]) | other results |
| --- | --- | --- | --- |
| NS(=O)(=O)c1ccc([S+]([O-])c2cccc(Cl)c2)s1 (centres undefined) | 1.75 | 4 mg/kg | – |
| COc1ccc(S(=O)(=O)c2ccc(S(N)(=O)=O)s2)cc1 | 1 | 6 mg/kg | – |
| NS(=O)(=O)c1sc(Sc2ccccc2)cc1Cl | – | – | ED50 (Mus musculus [3]): inactive |
| NS(=O)(=O)c1ccc([S+]([O-])c2cccc(F)c2)s1 (centres undefined) | 3.2 | 2.5 mg/kg | – |
| NS(=O)(=O)c1cc(Br)c(Sc2ccccc2)s1 | – | – | ED50 (Mus musculus [3]): inactive |
| NS(=O)(=O)c1cc(Cl)c(Sc2ccccc2)s1 | – | – | ED50 (Mus musculus [3]): inactive |
| NS(=O)(=O)c1ccc(S(=O)(=O)c2ccc(F)cc2)s1 | 4 | 2 mg/kg | Concentration [4]: 9 nM; pKa [5]: 8.29 |
| NS(=O)(=O)c1ccc(Sc2ccc3ccccc3c2)s1 | – | – | ED50 (Mus musculus [3]): inactive |
| NS(=O)(=O)c1ccc(S(=O)(=O)c2ccccc2)cc1 | 0.9 | 10 mg/kg | Concentration [4]: 64 nM; pKa [5]: 9.1 |
| CC(C)C(=O)Nc1ccc(S(=O)(=O)c2ccc(S(N)(=O)=O)s2)cc1 | 2 | 4 mg/kg | – |
| NS(=O)(=O)c1ccc(Sc2ccc(O)cc2)s1 | – | – | ED50 (Mus musculus [3]): inactive |
| Cc1ccccc1Sc1ccc(S(N)(=O)=O)s1 | < 0.5 | > 16 mg/kg | – |
| NS(=O)(=O)c1ccc([S+]([O-])c2ccc(Br)cc2)s1 (centres undefined) | 1.4 | 5 mg/kg | – |
| NS(=O)(=O)c1ccc([S+]([O-])c2ccc(F)cc2)s1 (centres undefined) | 2 | 3 mg/kg | – |
| COc1ccc(Sc2ccc(S(N)(=O)=O)s2)cc1 | < 0.2 | > 40 mg/kg | – |
| NS(=O)(=O)c1ccc(S(=O)(=O)c2ccc(O)cc2)s1 | – | – | ED50 (Mus musculus [3]): inactive |
| NS(=O)(=O)c1ccc([S+]([O-])c2ccccc2)s1 (centres undefined) | 3.5 | 2 mg/kg | – |
| Cc1ccc(Sc2ccc(S(N)(=O)=O)s2)cc1 | < 0.2 | > 40 mg/kg | – |
| CC(=O)Nc1nnc(S(N)(=O)=O)s1 [ACETAZOLAMIDE] | – | 36 mg/kg | Concentration [4]: 20 nM |
| NS(=O)(=O)c1ccc(Sc2ccc(Br)cc2)s1 | < 1.2 | > 6 mg/kg | – |
| NS(=O)(=O)c1ccc(Sc2cccc(F)c2)s1 | < 1.3 | > 6 mg/kg | – |
